The nature of series [1]: Drug uptake in lysosomes of human HT-29 cells assessed as accumulation in lipid droplets by LysoTracker Red and Nile red staining based confocal microscopic analysis. In kind it is ADME, cell-based. The method in brief:
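HT-29 cells were imaged by confocal fluorescence microscopy using the compound's own fluorescence. Co-staining was with LysoTracker Deep Red for lysosomes and Nile Red for lipid droplets. Colocalization was expressed as the Pearson's correlation coefficient.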

In series [2] the test system is HeLa. The series is described as follows: Cytotoxicity against oleic acid-induced human HeLa cells assessed as reduction in cell viability incubated for 24 hrs by MTT assay. Type of series: functional, cell-based.
For series [3], the system named is HeLa. The series is described as follows: Cytotoxicity against human HeLa cells assessed as reduction in cell viability incubated for 24 hrs by MTT assay. Type of series: functional, cell-based.
Series [4] in a line: Stability of compound in ammonium acetate assessed as half life at pH 7. Type of series: physicochemical.
Another series concerns HT-29. Description: Cytotoxicity against human HT-29 cells assessed as reduction in cell viability incubated for 24 hrs by MTT assay. In kind it is functional, cell-based. Conditions: HT-29, 24 h; call rule not given here.

Turning to `CCC1=[N+]2N=C(c3ccccc3)C(=O)O[B-]2(c2ccccc2)Oc2cc(OC)ccc21` (stereo unspecified), the Drug uptake entry in series [1] was “Active”.
With `CCC1=[N+]2N=C(c3ccccc3)C(=O)O[B-]2([C@H](CC(C)C)NC(=O)[C@@H](Cc2ccccc2)NC(=O)c2cnccn2)Oc2cc(OC)ccc21` (stereo partly specified), the IC50 is > 200 nM in the series on HeLa [2], 134 nM in the series on HeLa [3] and 19.5 nM in the series on HT-29. In addition, in series [1], the Drug uptake entry is “Active”. For the same compound, the half-life in series [4] is 13 h.
Regarding `CC[C@H](C)[C@H](NC(=O)[C@H](Cc1ccccc1)NC(=O)[C@H](CCCNC(=N)N)NC(=O)[C@H](CC(C)C)NC(=O)[C@H](CCCNC(=N)N)NC(=O)[C@H](CO)NC(=O)[C@@H](NC(=O)[C@H](CC(C)C)NC(=O)[C@H](CC(C)C)NC(=O)[C@H](C)NC(=O)[C@@H]1CCCN1C(=O)[C@H](CCCNC(=N)N)NC(=O)[C@H](C)NC(=O)[C@@H](N)CCC(=O)O)[C@@H](C)O)C(=O)N1CCC[C@H]1C(=O)N[C@@H](CCCCN)C(=O)N[C@H](CSC1CC(=O)N(CCC(=O)NCCOCCOCCOCCOCCC(=O)NCCC(=O)N2Cc3ccccc3-c3c(nnn3CCOCCOCCOCCOc3ccc4c(c3)O[B-]3([C@@H](CC(C)C)NC(=O)[C@@H](Cc5ccccc5)NC(=O)c5cnccn5)OC(=O)C(c5ccccc5)=N[N+]3=C4c3ccccc3)-c3ccccc32)C1=O)C(=O)O` (stereo partly specified), in series [1], the Drug uptake result is recorded as “Not Active”. Besides, the IC50 in the series on HT-29 was found to be 100 nM.
As for `CCc1c2c(nc3ccc(O)cc13)-c1cc3c(c(=O)n1C2)COC(=O)[C@]3(O)CC` [7-ETHYL-10-HYDROXYCAMPTOTHECIN], the IC50 with HeLa [2] is > 1000 nM; in the series with HeLa [3], 349 nM.
For `COc1ccc2c(c1)O[B-]1([C@H](CC(C)C)NC(=O)[C@@H](Cc3ccccc3)NC(=O)c3cnccn3)OC(=O)C(c3ccccc3)=N[N+]1=C2c1ccccc1` (stereo partly specified), in the series with HT-29, the IC50 came out at 450 nM.
Turning to `CC(C)C[C@H](NC(=O)[C@H](Cc1ccccc1)NC(=O)c1cnccn1)B(O)O` [BORTEZOMIB], the IC50 is > 200 nM with HeLa [2], 20 nM with HeLa [3] and 3.2 nM in the series with HT-29.
In the case of `COc1cccc2c1C(=O)c1c(O)c3c(c(O)c1C2=O)C[C@@](O)(C(=O)CO)C[C@@H]3O[C@H]1C[C@H](N)[C@H](O)[C@H](C)O1` [DOXORUBICIN], the IC50 in the series with HeLa [2] was > 1000 nM; with HeLa [3], 90 nM.

(Values after ChEMBL document CHEMBL5036367, “The BASHY Platform Enables the Assembly of a Fluorescent Bortezomib-GV1001 Conjugate” (ACS Med Chem Lett, 2022).)
